Measurements from ChEMBL document CHEMBL4265926, “Synthesis and antibacterial activity evaluation of novel biaryloxazolidinone analogues containing a hydrazone moiety as promising antibacterial agents” (Eur J Med Chem, 2018).
Values after ≈ are worked out from the molar mass of the structure shown.

Assays:
Format in all cases: functional
Enterococcus faecium = assay: Antibacterial activity against vancomycin-resistant Enterococcus faecium by broth liquid microdilution method
How it was run: (§1)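 Isolates were identified on an automated MicroScan WalkAway 96 system. Susceptibility was tested by broth microdilution following CLSI guidelines. MIC was taken as the lowest concentration giving complete inhibition of bacterial growth. S. aureus ATCC 29213 served as the control strain.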

Staphylococcus aureus [1] = assay: Antibacterial activity against Staphylococcus aureus ATCC 29213 by broth liquid microdilution method; how it was run: as §1
Enterococcus faecalis = assay: Antibacterial activity against linezolid-resistant Enterococcus faecalis by broth liquid microdilution method; how it was run: as §1
Staphylococcus aureus [2] = assay: Antibacterial activity against methicillin-resistant Staphylococcus aureus by broth liquid microdilution method; how it was run: as §1
Staphylococcus aureus [3] = assay: Antibacterial activity against methicillin-sensitive Staphylococcus aureus by broth liquid microdilution method; how it was run: as §1

SMILES | MIC (Enterococcus faecium) | MIC (Staphylococcus aureus [1]) | MIC (Enterococcus faecalis) | MIC (Staphylococcus aureus [2]) | MIC (Staphylococcus aureus [3])
CC(=O)NC[C@H]1CN(c2ccc(-c3ccc(/C=N/N4CCN(S(C)(=O)=O)CC4)cc3)c(F)c2)C(=O)O1 | 2 µg/mL (≈ 3.86 µM) | 1 µg/mL (≈ 1.93 µM) | 0.5 µg/mL (≈ 0.966 µM) | 0.5 µg/mL (≈ 0.966 µM) | 1 µg/mL (≈ 1.93 µM)
CCC(=O)N1CCN(/N=C/c2ccc(-c3ccc(N4C[C@H](CNC(C)=O)OC4=O)cc3F)cc2)CC1 | 0.125 µg/mL (≈ 0.252 µM) | 0.125 µg/mL (≈ 0.252 µM) | 0.125 µg/mL (≈ 0.252 µM) | 0.125 µg/mL (≈ 0.252 µM) | 0.125 µg/mL (≈ 0.252 µM)
COc1ccccc1C(=O)N1CCN(/N=C/c2ccc(-c3ccc(N4C[C@H](CNC(C)=O)OC4=O)cc3F)cc2)CC1 | 0.125 µg/mL (≈ 0.218 µM) | 0.5 µg/mL (≈ 0.872 µM) | 0.125 µg/mL (≈ 0.218 µM) | 0.125 µg/mL (≈ 0.218 µM) | 0.0675 µg/mL (≈ 0.118 µM)
CC(=O)NC[C@H]1CN(c2ccc(-c3ccc(/C=N/N4CCOCC4)cc3)c(F)c2)C(=O)O1 | 0.5 µg/mL (≈ 1.14 µM) | 0.5 µg/mL (≈ 1.14 µM) | 0.25 µg/mL (≈ 0.568 µM) | 0.25 µg/mL (≈ 0.568 µM) | 0.25 µg/mL (≈ 0.568 µM)
CC(=O)NC[C@H]1CN(c2ccc(-c3ccc(/C=N/N4CCN(C(=O)c5cnccn5)CC4)cc3)c(F)c2)C(=O)O1 | 0.125 µg/mL (≈ 0.229 µM) | 0.125 µg/mL (≈ 0.229 µM) | 0.125 µg/mL (≈ 0.229 µM) | 0.125 µg/mL (≈ 0.229 µM) | 0.125 µg/mL (≈ 0.229 µM)
CC(=O)NC[C@H]1CN(c2ccc(-c3ccc(/C=N/N4CCN(C(=O)c5ccccc5)CC4)cc3)c(F)c2)C(=O)O1 | 0.25 µg/mL (≈ 0.46 µM) | 0.25 µg/mL (≈ 0.46 µM) | 0.25 µg/mL (≈ 0.46 µM) | 0.25 µg/mL (≈ 0.46 µM) | 0.125 µg/mL (≈ 0.23 µM)
CC(=O)NC[C@H]1CN(c2ccc(-c3ccc(CNCc4cnn[nH]4)cc3)c(F)c2)C(=O)O1 [RADEZOLID] | 0.5 µg/mL (≈ 1.14 µM) | 0.5 µg/mL (≈ 1.14 µM) | 0.5 µg/mL (≈ 1.14 µM) | 0.5 µg/mL (≈ 1.14 µM) | 0.5 µg/mL (≈ 1.14 µM)
COc1ccc(C(=O)N2CCN(/N=C/c3ccc(-c4ccc(N5C[C@H](CNC(C)=O)OC5=O)cc4F)cc3)CC2)cc1 | 0.125 µg/mL (≈ 0.218 µM) | 0.125 µg/mL (≈ 0.218 µM) | 0.125 µg/mL (≈ 0.218 µM) | 0.125 µg/mL (≈ 0.218 µM) | 0.125 µg/mL (≈ 0.218 µM)
CC(=O)NC[C@H]1CN(c2ccc(-c3ccc(/C=N/N4CCN(C(=O)c5ccc(Cl)cc5)CC4)cc3)c(F)c2)C(=O)O1 | 0.25 µg/mL (≈ 0.432 µM) | 0.0675 µg/mL (≈ 0.117 µM) | 0.25 µg/mL (≈ 0.432 µM) | 0.0675 µg/mL (≈ 0.117 µM) | 0.0675 µg/mL (≈ 0.117 µM)
CC(=O)NC[C@H]1CN(c2ccc(-c3ccc(/C=N/N4CCCCC4)cc3)c(F)c2)C(=O)O1 | 0.5 µg/mL (≈ 1.14 µM) | 0.25 µg/mL (≈ 0.57 µM) | 0.25 µg/mL (≈ 0.57 µM) | 0.25 µg/mL (≈ 0.57 µM) | 0.25 µg/mL (≈ 0.57 µM)
CC(=O)NC[C@H]1CN(c2ccc(-c3ccc(/C=N/N4CCN(C(=O)C(F)(F)F)CC4)cc3)c(F)c2)C(=O)O1 | 0.125 µg/mL (≈ 0.233 µM) | 0.125 µg/mL (≈ 0.233 µM) | 0.125 µg/mL (≈ 0.233 µM) | 0.125 µg/mL (≈ 0.233 µM) | 0.125 µg/mL (≈ 0.233 µM)
CC(=O)NC[C@H]1CN(c2ccc(-c3ccc(/C=N/N4CCN(C(=O)OC(C)(C)C)CC4)cc3)c(F)c2)C(=O)O1 | > 2 µg/mL | > 2 µg/mL | > 2 µg/mL |  | > 2 µg/mL
CC(=O)NC[C@H]1CN(c2ccc(-c3ccc(/C=N/N4CCN(C(=O)c5ccc(C(F)(F)F)cc5)CC4)cc3)c(F)c2)C(=O)O1 | 0.125 µg/mL (≈ 0.204 µM) | 0.125 µg/mL (≈ 0.204 µM) | 0.125 µg/mL (≈ 0.204 µM) | 0.125 µg/mL (≈ 0.204 µM) | 0.125 µg/mL (≈ 0.204 µM)
CC(=O)NC[C@H]1CN(c2ccc(-c3ccc(/C=N/N4CCS(=O)(=O)CC4)cc3)c(F)c2)C(=O)O1 | 0.25 µg/mL (≈ 0.512 µM) | 0.25 µg/mL (≈ 0.512 µM) | 0.25 µg/mL (≈ 0.512 µM) | 0.25 µg/mL (≈ 0.512 µM) | 0.25 µg/mL (≈ 0.512 µM)
CC(=O)NC[C@H]1CN(c2ccc(-c3ccc(/C=N/N4CCN(C(=O)c5ccccn5)CC4)cc3)c(F)c2)C(=O)O1 | 0.125 µg/mL (≈ 0.23 µM) | 0.125 µg/mL (≈ 0.23 µM) | 0.125 µg/mL (≈ 0.23 µM) | 0.125 µg/mL (≈ 0.23 µM) | 0.125 µg/mL (≈ 0.23 µM)
CC(=O)NC[C@H]1CN(c2ccc(-c3ccc(/C=N/N4CCN(C(=O)c5cccs5)CC4)cc3)c(F)c2)C(=O)O1 | 0.5 µg/mL (≈ 0.91 µM) | 0.125 µg/mL (≈ 0.227 µM) | 0.5 µg/mL (≈ 0.91 µM) | 0.25 µg/mL (≈ 0.455 µM) | 0.25 µg/mL (≈ 0.455 µM)
